Screening data (PubChem BioAssay)
FGF22 binding: FGF22 (human) thermal shift binding | activity (Tm shift, normalised), % at 9.99 µM | 1.5% of 340,000 active | Q9HCT0 | recombinant FGF22 thermal shift, SYPRO orange fluorescence; percent of sucrose octasulfate shift, DMSO zero | AID 651658;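 active = mean Tm shift, scaled 0 neutral to 100 positive control, at about 1.3% or above, every replicate too, limit read from the data; inconclusive = no clear call, values can overlap the other calls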
Target sequence (Q9HCT0 whole entry, looked up): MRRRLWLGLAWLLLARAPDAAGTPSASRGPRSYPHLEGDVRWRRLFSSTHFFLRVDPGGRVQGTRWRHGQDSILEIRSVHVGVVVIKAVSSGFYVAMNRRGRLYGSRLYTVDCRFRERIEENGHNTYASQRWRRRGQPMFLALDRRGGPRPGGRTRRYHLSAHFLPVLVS
Env fusion inh: blocks HIV Env-driven cell-cell fusion | HeLa-JRFL Env/CEM21 cell fusion, luciferase | inhibition, % at 12.3 µM | 1.1% of 360,000 active | AID 651610;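 active = mean replicate inhibition score of at least 50 and every replicate individually at or above 50; inconclusive = only one of the two criteria met; inactive = mean below 50 and not all replicates reaching 50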;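 note: 0% = plate neutral controls and 100% = maraviroc near 300 nM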
PAX8 inh HTS: PAX8 transcriptional activity inhibition. RMG-I TPO-luciferase reporter, SteadyGlo, 24 h. inhibition, % at 12.6 µM. 1.2% of 360,000 active. AID 652154;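 active = mean replicate inhibition at least 60% with every replicate also reaching 60%; inconclusive = only one of the two criteria is met; inactive = mean below 60% and not all replicates reaching 60%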;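 note: luciferase light reporting Pax8 driven TPO promoter activity; plate controls were median of neutral control wells for no effect and mitoxantrone controls for full effect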
PGC1a acetyl inh: PGC1a acetylation modulation, inhibitor mode | inhibition, % at 15.6 µM | U2OS PGC1a acetylation, AlphaScreen anti-acetyl-lysine; with virally co-expressed GCN5 acetyltransferase | AID 651687 | 0.17% of 350,000 active;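 active = every replicate shows inhibition of at least 40%; inconclusive = mean inhibition at least 40% but some replicate below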;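 note: 0% = neutral control wells and 100% = positive control wells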
EWS-Fli inh: inhibitors of EWS/Fli oncoprotein transcriptional activity; inhibition, % at 12.6 µM; 0.67% of 350,000 active; A673 NR0B1-luciferase reporter, viability-normalised;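 active = mean inhibition of at least 50% after viability correction, with every replicate also passing that limit; inconclusive = mean reaches 50% but only one of two replicates passes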;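 note: firefly luciferase signal divided by Alamar Blue viability fluorescence both relative to DMSO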
FN deposit inh: fibronectin deposition inhibition; inhibition, % at 12.6 µM; AID 743247; AH1F fibroblasts, Alexa488-fibronectin deposition fluorescence, overnight; 0.086% of 350,000 active;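 active = mean inhibition across replicates of 30% or more, regardless of how many single replicates reach that level; inconclusive = mean under 30% yet at least half of replicates reach 30%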;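 note: positive control wells lacked labelled fibronectin entirely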
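Test system: AH1F fibroblast monolayer depositing Alexa488-labelled fibronectin into matrix. Input: 10000 cells per well. Technique: fluorescence, ex 485 nm, em 525 nm. Buffer or medium: DMEM plus 2% serum, read in PBS. Timing: 1 h cell adhesion before compound, then overnight fibronectin incubation. Compound: single dose, pinned. Read-out basis: inhibition from reduced deposited-fibronectin fluorescence.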
An asterisk follows results filed as active; i = inactive; ? = inconclusive; . = no result given; ! = not confirmed by another sample; [ ] = another dose, or the depositor's remark. Sampled rows, rich in hits. Any-hit rate of the full collection: about 3.1%.

SMILES | FGF22 binding | Env fusion inh | PAX8 inh HTS | PGC1a acetyl inh | EWS-Fli inh | FN deposit inh
COc1ccc(CCNC(=O)c2cc(C(=O)c3cc(Cl)ccc3O)cn(CCc3ccc(OC)cc3)c2=O)cc1 | . | 11 | 80* | -9 | . | -3
COc1ccc2c(C=O)cn(C)c2c1 | 43* | -3 | -14 | 14 | 8 | -8
CCOC(=O)C1(C)CCCN(C(=O)c2ccccc2)C1 (centres undefined) | 0 | 15 | -5 | . | 6 | -9
O=C(O)c1cccc(Nc2ccnc(Nc3cccc(C(=O)O)c3)n2)c1 | 0 | 59* | 24 | . | 63* | 2
Cc1nc2c(OCc3ccc(F)cc3)cccn2c1N(C)C(=O)CCC1CCCC1 | 0 | 26 | 10 | -9 | 14 | -4
CC(OC(=O)C1=COCCO1)C(=O)Nc1cc(S(=O)(=O)N2CCCCC2)ccc1Cl (centres undefined) | 43* | 16 | 9 | . | -5 | 2
COc1cc(C2c3cc4c(cc3OC(NNC(N)=S)C2C)OCO4)cc(OC)c1OC (centres undefined) | 0 | 12 | 85* | -2 | 61* | .
COc1ccc(NC(=O)Nc2ccc3c(c2)C(=O)N([C@H](C)CO)C[C@H](C)[C@@H](CN(C)Cc2ccc(C(F)(F)F)cc2)OCCCC[C@H](C)O3)cc1 | 0 | 7[16.7 µM] | 50 | 0 | 13 | -5
CNC[C@H]1OCCCC[C@@H](C)Oc2ccc(NS(=O)(=O)c3ccc(OC)cc3)cc2C(=O)N([C@H](C)CO)C[C@H]1C | 0 | 13[16.7 µM] | 9 | -19 | -6 | .
O=C(CC1CC1)N[C@@H]1CC[C@H](CCNS(=O)(=O)c2ccc(Cl)cc2)O[C@H]1CO | 0 | -14[16.7 µM] | -11 | 64* | 6 | -13
Cc1ccn2cc(-c3cc4ccccc4oc3=O)nc2c1 | 0 | 12 | -98 | . | 68* | -11
CC(C)(C)c1ccc(C(=O)Nc2nnc(SCC(=O)NCC3CCCO3)s2)cc1 (centres undefined) | 0 | -251 | -140 | . | . | 2
C[C@@H]1CN([C@@H](C)CO)C(=O)Cc2cc(NC(=O)C3CC3)ccc2O[C@H]1CN(C)Cc1ccc(C(=O)O)cc1 | 0 | -4[16.7 µM] | . | 7 | -6 | 5
C[C@H](O)C#Cc1cnc2c(c1)C(=O)N([C@@H](C)CO)C[C@@H](C)[C@H](CN(C)Cc1cccc(F)c1)O2 | 0 | 11[16.7 µM] | . | -3 | 1 | -5
O=C(O)C1CCC(CNCc2ccccc2Cl)CC1 (centres undefined) | 0 | 16 | -3 | . | -15 | 4
CC(C)CC#Cc1cnc2c(c1)C(=O)N([C@H](C)CO)C[C@@H](C)[C@@H](CN(C)Cc1cncnc1)O2 | 0 | -4[16.7 µM] | . | 16 | 3 | 4
CCCNC(=O)C[C@H]1C[C@@H]2c3cc(NS(=O)(=O)c4cccc(OC)c4)ccc3O[C@@H]2[C@H](CO)O1 | 0 | . | . | -8 | 1 | -12
C[C@@H]1CN([C@@H](C)CO)C(=O)c2cc(NC(=O)Nc3ccccc3)ccc2O[C@@H](C)CCCCO[C@H]1CN(C)Cc1ccc(C(F)(F)F)cc1 | 0 | 10[16.7 µM] | 72* | -3 | 12 | -3
COc1cc([C@@H]2c3cc4c(cc3[C@H](O)[C@H]3COC(=O)[C@H]23)OCO4)cc(OC)c1OC | 0 | . | 95* | -2 | 72* | -30
CCc1nc2ccc(C(=O)N3CCN(CC)CC3)cc2nc1CC | 43* | 6 | 11 | 3 | -5 | -3
OC(CN1CCCCC1)c1ccc(Br)cc1 (centres undefined) | 44* | 14 | -12 | -4 | -12 | 3
COc1cccc(C#Cc2ccc([C@@H]3[C@@H](CO)N(C(=O)C4CCC4)[C@H]3C#N)cc2)c1 | 0 | -47[16.7 µM] | 70* | -24 | 3 | -7
O=[N+]([O-])c1cccc(/C=N/Nc2nc(NCc3ccccc3)nc(N3CCOCC3)n2)c1O | 44* | -2 | 20 | . | 20 | 2
CC1CC(C)CN(C(=O)COC(=O)CCC(=O)c2cccs2)C1 (centres undefined) | 44* | -21 | -3 | -10 | -5 | 3
C[C@@H]1CN([C@H](C)CO)C(=O)c2cc(NC(=O)Nc3ccc4c(c3)OCO4)ccc2O[C@@H](C)CCCCO[C@@H]1CN(C)Cc1ccc(C(F)(F)F)cc1 | -1 | ? | 66* | -25 | 0 | .
SMILES | FGF22 binding | Env fusion inh | PAX8 inh HTS | PGC1a acetyl inh | EWS-Fli inh | FN deposit inh
O=C(c1cc(=O)c2ccccc2o1)N1CCN(c2cccc(Cl)c2)CC1 | 43* | 6 | 19 | . | -4 | 9
Cc1cccc(/C=N\Nc2cn[nH]c(=O)c2Cl)c1 | . | 73* | . | -5 | . | 5
C/C=C/c1ccc([C@@H]2[C@@H](CNC(=O)c3ccccc3)N(C(C)=O)[C@H]2CO)cc1 | . | . | 0 | -7 | 1 | -7
CN(C)CC(=O)N[C@@H]1C=C[C@H](CC(=O)NCCN2CCCCC2)O[C@@H]1CO | 0 | -4[16.7 µM] | 8 | -2 | -5 | -33
Cc1ccccc1-c1ccc(C2[C@@H]3CN(C(=O)c4ccc(F)cc4)C[C@H]2N3)cc1 (some centres undefined) | . | . | 65*! | -11 | -3 | 2
COC(=O)Cc1csc(NC(=O)CSc2nnc3ccccn23)n1 | 44* | -17 | -7 | . | 3 | -1
Cc1ccc(NC(=O)c2cccc(NC(=O)/C=C/c3ccco3)c2)cc1C | . | -19 | -45 | . | -85 | 0
C[C@H](CO)N1C[C@H](C)[C@@H](CN(C)C(=O)Nc2ccc(F)cc2)OCCCC[C@H](C)Oc2ccc(NC(=O)Nc3ccc(C(F)(F)F)cc3)cc2C1=O | 1.2* | 4[16.7 µM] | 39 | -5 | 4 | .
C[C@H](O)C#Cc1cnc2c(c1)C(=O)N([C@H](C)CO)C[C@@H](C)[C@@H](CN(C)C(=O)Nc1ccc(F)cc1)O2 | 0 | -22[16.7 µM] | . | -3 | 1 | -24
CCc1cnc(N2[C@H](C#N)[C@H](c3ccc(C#Cc4ccccc4F)cc3)[C@@H]2CO)s1 | 0 | 10[16.7 µM] | -8 | -15 | -22 | 11
CO[C@H]1CN(C)C(=O)c2cc(C#N)ccc2OCC[C@@H]2CC[C@@H](OC)[C@H](CN(C)C(=O)[C@@H]1C)O2 | 0 | 17[16.7 µM] | -7 | . | 1 | 9
O=C(CCCc1ccccc1)Nc1cccc([N+](=O)[O-])c1 | 1 | -130 | -209 | -1 | -30 | -5
COc1cc(OC)c2c(-c3cccc(-c4ccc(O)cc4)c3)cc(=O)oc2c1 | 0 | -64 | 41 | 8 | 53* | 15
COc1cc(OC)c2c(-c3cccc(-c4ccc(N(C)C)cc4)c3)cc(=O)oc2c1 | 0 | -164 | 77* | -9 | ? | -33
COc1cc(C(=O)NN=C2c3ccccc3-c3ccccc32)cc(OC)c1OC | 1 | -43 | 14 | . | 59* | -7
C[C@@H]1CN([C@@H](C)CO)S(=O)(=O)c2ccc(-c3ccccc3)cc2O[C@H]1CN(C)S(C)(=O)=O | -1 | 57*[16.7 µM] | . | 1 | -3 | 5
COc1ccc(CN(C)C[C@@H]2Oc3ccc(NC(=O)Nc4ccc(F)cc4)cc3CC(=O)N([C@@H](C)CO)C[C@@H]2C)cc1 | -1 | . | 1 | 0 | 5 | .
